Data published in ChEMBL document CHEMBL3392953, “Synthesis and biological evaluation of furanoallocolchicinoids” (J Med Chem, 2015).

Columns and labels:
ASPC1 [1] = assay: Cytotoxicity against human AsPC1 cells after 72 hrs by MTT assay; assay type: functional, cell-based; details: ASPC1, 72 h
Summary of the method: (§1)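 Cells seeded at 3x10^5 cells/mL 24 h before assay (HEK293, AsPC-1 in DMEM; Jurkat, W1308 in RPMI-1640; 10% FCS, 2-ME). Tenfold dilutions from […] to 1 nM added; untreated cells as controls. 72 h incubation, MTT 250 µg/ml added for last 6 h, formazan dissolved in DMSO, OD read. IC50 from titration curves; inhibition index = 1 − OD(treated)/OD(control).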

HEK293 [2] = assay: Cytotoxicity against HEK293 cells after 72 hrs by MTT assay; assay type: functional, cell-based; details: Homo sapiens, HEK293, 72 h; summary of the method: as §1
[3] = Cytotoxicity against mouse W1308 cells after 72 hrs by MTT assay; assay type: functional, cell-based; details: W1308, 72 h; summary of the method: as §1
Jurkat [4] = assay: Cytotoxicity against human Jurkat cells after 72 hrs by MTT assay; assay type: functional, cell-based; summary of the method: as §1
Mus musculus [5] = assay: Toxicity in C57BL/6 mouse assessed as interphase microtubule de-stabilizing activity by measuring influx of rhodamine in to spleen at 1 mg/kg, iv co-administered with rhodamine B by fluorimetry; assay type: organism-based; design: dose 1 mg/kg, route intravenous; details: in vivo
Summary of the method: (§2)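 Intact mice, 6–8 wk, 3 per group; compound dissolved in DMSO at 20 mM, 4 µl diluted into 200 µl saline (1 mg/kg), mixed with 50 µl rhodamine B, single i.v. injection; controls DMSO plus rhodamine B. Killed 4 h later; organs cut, extracted in 0.3N acid in ethanol 2 h at 37 °C, centrifuged, supernatant fluorescence read with 540 nm filter.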

Mus musculus [6] = assay: Toxicity in C57BL/6 mouse assessed as interphase microtubule de-stabilizing activity by measuring leakage of rhodamine through the gut at 1 mg/kg, iv co-administered with rhodamine B by fluorimetry; assay type: organism-based; design: dose 1 mg/kg, route intravenous; details: in vivo; summary of the method: as §2
Mus musculus [7] = assay: Toxicity in C57BL/6 mouse assessed as interphase microtubule de-stabilizing activity by measuring influx of rhodamine in to heart at 1 mg/kg, iv co-administered with rhodamine B by fluorimetry; assay type: organism-based; design: dose 1 mg/kg, route intravenous; details: in vivo; summary of the method: as §2
[8] = Induction of apoptosis in mouse W1308 cells assessed as pre-apoptotic cells level at 200 nM after 48 hrs by 3,3'-dihexyloxacarbocyanine iodide and propidium iodide staining based flow cytometry (reference value: 17%); assay type: functional
[9] = Induction of apoptosis in mouse W1308 cells assessed as apoptotic cells level at 200 nM after 48 hrs by 3,3'-dihexyloxacarbocyanine iodide and propidium iodide staining based flow cytometry (reference value: 11%); assay type: functional
Jurkat [10] = assay: Growth inhibition of human Jurkat cells at 100 uM after 72 hrs by MTT assay; assay type: functional; details: read-out: GI
HEK293 [11] = assay: Growth inhibition of HEK293 cells at 100 uM after 72 hrs by MTT assay; assay type: functional; details: Homo sapiens, HEK293, 72 h; read-out: GI
ASPC1 [12] = assay: Growth inhibition of human AsPC1 cells at 100 uM after 72 hrs by MTT assay; assay type: functional; details: ASPC1, 72 h, read-out: GI
[13] = Growth inhibition of mouse W1308 cells at 100 uM after 72 hrs by MTT assay; assay type: functional; details: W1308, 72 h, read-out: GI

| Structure (SMILES) | IC50 (ASPC1 [1]) [µM] | IC50 (HEK293 [2]) [µM] | IC50 [3] [µM] | IC50 (Jurkat [4]) [µM] | Activity (Mus musculus [5]) | Activity (Mus musculus [6]) | Activity (Mus musculus [7]) | Activity [8] [%] | Activity [9] [%] | inhibition of growth at 100 µM (Jurkat [10]) [%] | inhibition of growth at 100 µM (HEK293 [11]) [%] | inhibition of growth at 100 µM (ASPC1 [12]) [%] | inhibition of growth at 100 µM [13] [%] |
| --- | --- | --- | --- | --- | --- | --- | --- | --- | --- | --- | --- | --- | --- |
| CCN(CC)Cc1cc2cc3c(cc2o1)[C@@H](NC(C)=O)CCc1cc(OC)c(OC)c(OC)c1-3 | 20 | > 100 | > 100 | > 100 | – | – | – | – | – | – | – | – | – |
| COC(=O)CCCCCCCCc1cc2cc3c(cc2o1)[C@@H](NC(C)=O)CCc1cc(OC)c(OC)c(OC)c1-3 | > 100 | > 100 | > 100 | > 100 | – | – | – | – | – | – | – | – | – |
| COc1cc2c(c(OC)c1OC)-c1cc3ccn(C)c3cc1C(=O)CC2 | 0.8 | < 0.2 | < 0.2 | < 0.1 | – | – | – | – | – | – | – | – | – |
| COc1cc2c(c(OC)c1OC)-c1ccc(OC)c(=O)cc1[C@@H](NC(C)=O)CC2 [COLCHICINE] | – | – | – | – | Toxic | Toxic | Toxic | – | – | – | – | – | – |
| COc1cc2c(c(OC)c1OC)-c1ccc3c(ccn3C)c1C(=O)CC2 | < 0.02 | < 0.02 | < 0.02 | < 0.02 | – | – | – | 20 | 29 | – | – | – | – |
| COc1cc2c(c(OC)c1OC)-c1cc3cc(-c4ccccn4)oc3cc1[C@@H](NC(C)=O)CC2 | 20 | 20 | 10 | 20 | – | – | – | – | – | – | – | – | – |
| COc1cc2c(c(OC)c1OC)-c1cc3cc(C4(O)CCCC4)oc3cc1[C@@H](NC(C)=O)CC2 | 20 | 4 | 8 | 4 | – | – | – | – | – | 50 | 50 | 50 | 50 |
